{"source": "ChEMBL document CHEMBL2380292", "about": "“Discovery of SAR184841, a potent and long-lasting inhibitor of 11β-hydroxysteroid dehydrogenase type 1, active in a physiopathological animal model of T2D” (Bioorg Med Chem Lett, 2013)", "key": {"Mus musculus [1]": {"tested_on": "Mus musculus", "assay": "Inhibition of 11beta-HSD1 in mouse liver at 3 mg/kg, po after 7 hrs", "format": "functional", "method_in_brief": "(§1)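 Pharmacodynamic study in mice: single oral 3 mg/kg dose, with liver and fat 11β-HSD1 activity followed over 24 h post-dosing.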"}, "Cytochrome P450 3A4": {"target": "Cytochrome P450 3A4 (Homo sapiens, UniProt P08684)", "sequence (P08684 whole entry)": "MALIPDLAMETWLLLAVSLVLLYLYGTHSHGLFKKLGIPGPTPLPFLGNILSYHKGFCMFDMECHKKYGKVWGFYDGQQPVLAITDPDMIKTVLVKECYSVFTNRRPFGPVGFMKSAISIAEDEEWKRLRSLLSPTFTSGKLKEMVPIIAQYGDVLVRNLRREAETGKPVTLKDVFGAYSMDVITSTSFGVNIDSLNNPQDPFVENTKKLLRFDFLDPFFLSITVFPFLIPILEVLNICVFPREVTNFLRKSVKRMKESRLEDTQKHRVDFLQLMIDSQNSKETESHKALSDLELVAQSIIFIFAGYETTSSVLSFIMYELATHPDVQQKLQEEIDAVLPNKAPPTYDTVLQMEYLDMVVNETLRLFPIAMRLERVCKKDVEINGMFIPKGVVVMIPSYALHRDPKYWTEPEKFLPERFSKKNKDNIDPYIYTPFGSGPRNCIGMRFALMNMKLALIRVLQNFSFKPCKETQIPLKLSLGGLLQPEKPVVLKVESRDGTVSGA", "assay": "Inhibition of CYP3A4 (unknown origin)", "format": "ADME"}, "[2]": {"assay": "Solubility of the compound in aqueous buffer up to pH 4.5", "format": "physicochemical"}, "Mus musculus [3]": {"tested_on": "Mus musculus", "assay": "Antidiabetic activity in diet induced obese C57Bl/6J mouse assessed as increase of glucose tolerance at 10 mg/kg, po after 3 weeks by oral glucose tolerance test", "format": "functional"}, "Mus musculus [4]": {"tested_on": "Mus musculus", "assay": "Ex vivo inhibition of 11beta-HSD1 in C57Bl/6J mouse liver at 3 mg/kg, po after 16 hrs", "format": "functional", "method_in_brief": "(§2)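 Mice given a single oral dose as a suspension in Tween 80/0.6% methylcellulose (0.5/99.5, v/v) at 10 mL/kg. At 2 h or 16 h post-dose, animals were killed by cervical dislocation and 50 mg liver and 200 mg subcutaneous fat were taken for 11β-HSD1 activity. Reactions were stopped with HCl 1 N/methanol (1/1). 3H-cortisone and 3H-cortisol were quantified by HPLC with flow scintillation detection.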"}, "in vivo [5]": {"assay": "in vivo", "settings": "rat, adipose tissue, po, 10 mg/kg; call rule not given here"}, "Mus musculus [6]": {"tested_on": "Mus musculus", "assay": "Antidiabetic activity in diet induced obese C57Bl/6J mouse assessed as plasma leptin level at 1 mg/kg, po qd administered for 4 weeks (reference value: 22.5 +/- 2.4 ng/mL)", "format": "functional"}, "Hepatocyte": {"tested_on": "Hepatocyte", "assay": "Intrinsic clearance in human hepatocytes assessed per 10^-6 cells", "format": "ADME, cell-based"}, "Liver": {"tested_on": "Liver", "assay": "Metabolic stability in mouse liver microsomes", "format": "ADME, Microsome"}, "Mus musculus [7]": {"tested_on": "Mus musculus", "assay": "Antidiabetic activity in diet induced obese C57Bl/6J mouse assessed as plasma leptin level at 10 mg/kg, po qd administered for 4 weeks (reference value: 22.5 +/- 2.4 ng/mL)", "format": "functional"}, "Mus musculus [8]": {"tested_on": "Mus musculus", "assay": "Antidiabetic activity in diet induced obese C57Bl/6J mouse assessed as plasma leptin level at 3 mg/kg, po qd administered for 4 weeks (reference value: 22.5 +/- 2.4 ng/mL)", "format": "functional"}, "Mus musculus [9]": {"organism": "Mus musculus", "assay": "Toxicity in C57Bl/6J mouse assessed as HPA axis biomarker modification", "format": "organism-based", "settings": "in vivo"}, "Liver microsomes": {"tested_on": "Liver microsomes", "assay": "Metabolic stability in rat liver microsomes", "format": "ADME, Microsome"}, "Mus musculus [10]": {"tested_on": "Mus musculus", "assay": "Antidiabetic activity in diet induced obese C57Bl/6J mouse assessed as plasma glucose level at 1 mg/kg, po qd administered for 4 weeks (reference value: 297 +/- 15 mg/dL)", "format": "functional"}, "Mus musculus [11]": {"tested_on": "Mus musculus", "assay": "Antidiabetic activity in diet induced obese C57Bl/6J mouse assessed as plasma triglyceride level at 10 mg/kg, po qd administered for 4 weeks (reference value: 36.2 +/- 2.1 […])", "format": "functional"}, "Mus musculus [12]": {"tested_on": "Mus musculus", "assay": "Ex vivo inhibition of 11beta-HSD1 in C57Bl/6J mouse liver at 30 mg/kg, po after 16 hrs", "format": "functional", "method_in_brief": "as §2"}, "Mus musculus [13]": {"tested_on": "Mus musculus", "assay": "Inhibition of 11beta-HSD1 in mouse adipose tissue at 3 mg/kg, po after 7 hrs", "format": "functional", "method_in_brief": "as §1"}, "Mus musculus [14]": {"tested_on": "Mus musculus", "assay": "Ex vivo inhibition of 11beta-HSD1 in C57Bl/6J mouse subcutaneous fat at 3 mg/kg, po after 16 hrs", "format": "functional", "method_in_brief": "as §2"}, "Mus musculus [15]": {"tested_on": "Mus musculus", "assay": "Antidiabetic activity in diet induced obese C57Bl/6J mouse assessed as plasma triglyceride level at 1 mg/kg, po qd administered for 4 weeks (reference value: 36.2 +/- 2.1 […])", "format": "functional"}, "Mus musculus [16]": {"tested_on": "Mus musculus", "assay": "Antidiabetic activity in diet induced obese C57Bl/6J mouse assessed as plasma cholesterol level at 3 mg/kg, po qd administered for 4 weeks (reference value: 154.3 +/- 8.6 mg/dL)", "format": "functional"}, "Mus musculus [17]": {"tested_on": "Mus musculus", "assay": "Antidiabetic activity in diet induced obese C57Bl/6J mouse assessed as plasma cholesterol level at 10 mg/kg, po qd administered for 4 weeks (reference value: 154.3 +/- 8.6 mg/dL)", "format": "functional"}, "in vivo [18]": {"assay": "in vivo", "settings": "rat, brain, po, 10 mg/kg"}, "[19]": {"target": "11-beta-hydroxysteroid dehydrogenase 1 (Homo sapiens, UniProt P28845)", "sequence (P28845 whole entry)": "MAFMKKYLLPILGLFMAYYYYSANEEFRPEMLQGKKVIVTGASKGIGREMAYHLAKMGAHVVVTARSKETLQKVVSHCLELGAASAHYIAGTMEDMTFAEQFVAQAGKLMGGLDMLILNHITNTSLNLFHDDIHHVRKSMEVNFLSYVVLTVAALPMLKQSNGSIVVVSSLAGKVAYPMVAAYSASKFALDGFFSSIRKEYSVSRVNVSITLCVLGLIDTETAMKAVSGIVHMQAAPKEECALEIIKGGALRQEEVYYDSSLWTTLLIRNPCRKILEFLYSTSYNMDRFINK", "assay": "Inhibition of human recombinant 11beta-HSD1 by scintillation proximity assay"}, "[20]": {"assay": "Plasma concentration in C57Bl/6J mouse at 3 mg/kg, po 22 hrs post last dose", "format": "ADME, organism-based", "parameters": "dose 3 mg/kg, route oral", "method_in_brief": "(§3)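 C57Bl/6J mice, 20 weeks old, kept on a high-fat/high-fructose diet (diet-induced obese), were dosed orally once daily for 4 weeks at 1, 3 or 10 mg/kg/day in methylcellulose-Tween 80 vehicle. Lean and obese vehicle-treated controls were included, with n = 9–10 per group. Food intake and body weight were followed. Plasma drug levels were taken at study end, about 22 h after the last dose.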"}, "Mus musculus [21]": {"tested_on": "Mus musculus", "assay": "Antidiabetic activity in po dosed C57Bl/6J mouse assessed as reduction in plasma glucose level administered for 4 weeks", "format": "functional, organism-based"}, "Salmonella typhimurium": {"tested_on": "Salmonella typhimurium", "assay": "Genotoxicity in Salmonella typhimurium by Ames test", "format": "toxicity, organism-based", "settings": "salmonella enterica subsp. enterica serovar typhimurium"}, "Mus musculus [22]": {"tested_on": "Mus musculus", "assay": "Antidiabetic activity in po dosed C57Bl/6J mouse assessed as reduction in plasma insulin level administered for 4 weeks", "format": "functional, organism-based"}, "[23]": {"target": "T1, 11-beta-hydroxysteroid dehydrogenase type 2 (Homo sapiens, UniProt P80365)", "T1 sequence (P80365 whole entry)": "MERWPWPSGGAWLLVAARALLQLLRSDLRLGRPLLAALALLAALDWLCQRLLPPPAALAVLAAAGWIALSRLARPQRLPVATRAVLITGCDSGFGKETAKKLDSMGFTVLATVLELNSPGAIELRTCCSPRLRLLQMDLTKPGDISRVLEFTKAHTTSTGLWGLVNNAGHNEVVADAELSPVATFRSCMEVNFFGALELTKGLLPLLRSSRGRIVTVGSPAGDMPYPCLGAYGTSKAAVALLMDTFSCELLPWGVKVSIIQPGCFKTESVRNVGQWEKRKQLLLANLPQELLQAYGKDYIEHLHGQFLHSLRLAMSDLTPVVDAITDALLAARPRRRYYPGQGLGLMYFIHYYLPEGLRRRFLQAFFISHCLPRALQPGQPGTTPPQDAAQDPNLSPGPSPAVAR", "assay": "Inhibition of human 11beta-HSD2"}, "Mus musculus [24]": {"tested_on": "Mus musculus", "assay": "Antidiabetic activity in diet induced obese C57Bl/6J mouse assessed as liver triglyceride level at 10 mg/kg, po qd administered for 4 weeks (reference value: 210.5 +/- 15.4 mg/g)", "format": "functional"}, "[25]": {"assay": "Plasma concentration in C57Bl/6J mouse at 10 mg/kg, po 22 hrs post last dose", "format": "ADME, organism-based", "parameters": "dose 10 mg/kg, route oral", "method_in_brief": "as §3"}, "Mus musculus [26]": {"tested_on": "Mus musculus", "assay": "Ex vivo inhibition of 11beta-HSD1 in C57Bl/6J mouse subcutaneous fat at 30 mg/kg, po after 16 hrs", "format": "functional", "method_in_brief": "as §2"}, "[27]": {"assay": "Induction of cytochrome P450 (unknown origin)", "format": "ADME", "settings": "human"}, "Mus musculus [28]": {"tested_on": "Mus musculus", "assay": "Antidiabetic activity in diet induced obese C57Bl/6J mouse assessed as plasma triglyceride level at 3 mg/kg, po qd administered for 4 weeks (reference value: 36.2 +/- 2.1 […])", "format": "functional"}, "Mus musculus [29]": {"tested_on": "Mus musculus", "assay": "Antidiabetic activity in diet induced obese C57Bl/6J mouse assessed as plasma glucose level at 3 mg/kg, po qd administered for 4 weeks (reference value: 297 +/- 15 mg/dL)", "format": "functional"}}, "data": [{"smiles": "CC(C)(C)N1CCN(c2ccc(N3CCN(C(=O)N[C@H]4C5CC6CC4C[C@](C(N)=O)(C6)C5)c4ccccc43)nc2)CC1", "values": [{"measurement": "inhibition in vivo at 3 mg/kg", "setting": "Mus musculus [1]", "result": "> 90", "unit": "%"}, {"measurement": "IC50", "setting": "Cytochrome P450 3A4", "result": "> 50", "unit": "µM"}, {"measurement": "solubility", "setting": "[2]", "result": "> 2000", "unit": "µg/mL"}, {"measurement": "Activity", "setting": "Mus musculus [3]", "result": -23, "unit": "%"}, {"measurement": "inhibition in vivo at 3 mg/kg", "setting": "Mus musculus [4]", "result": "> 50", "unit": "%"}, {"measurement": "Kp", "setting": "in vivo [5]", "result": 2.2}, {"measurement": "Activity", "setting": "Mus musculus [6]", "result": 14.9, "unit": "ng/mL"}, {"measurement": "CLH", "setting": "Hepatocyte", "result": 0.035, "unit": "mL/h"}, {"measurement": "Stability", "setting": "Liver", "result": 13, "unit": "%"}, {"measurement": "Activity", "setting": "Mus musculus [7]", "result": 12.5, "unit": "ng/mL"}, {"measurement": "Activity", "setting": "Mus musculus [8]", "result": 12.5, "unit": "ng/mL"}, {"measurement": "Activity", "setting": "Mus musculus [9]", "result": "Non-toxic"}, {"measurement": "Stability", "setting": "Liver microsomes", "result": 15, "unit": "%"}, {"measurement": "Activity", "setting": "Mus musculus [10]", "result": 263, "unit": "mg/dL"}, {"measurement": "Activity", "setting": "Mus musculus [11]", "result": 35, "unit": "mg/mL"}, {"measurement": "inhibition in vivo at 30 mg/kg", "setting": "Mus musculus [12]", "result": 72, "unit": "%"}, {"measurement": "inhibition in vivo at 3 mg/kg", "setting": "Mus musculus [13]", "result": "> 90", "unit": "%"}, {"measurement": "inhibition in vivo at 3 mg/kg", "setting": "Mus musculus [14]", "result": "> 50", "unit": "%"}, {"measurement": "Activity", "setting": "Mus musculus [15]", "result": 33.8, "unit": "mg/mL"}, {"measurement": "Activity", "setting": "Mus musculus [16]", "result": 125.1, "unit": "mg/dL"}, {"measurement": "Activity", "setting": "Mus musculus [17]", "result": 123.6, "unit": "mg/dL"}, {"measurement": "Kp", "setting": "in vivo [18]", "result": 0.14}, {"measurement": "IC50", "setting": "[19]", "result": 0.004, "unit": "µM"}, {"measurement": "concentration at 22 h", "setting": "[20]", "result": 3.8, "unit": "nM"}, {"measurement": "Activity", "setting": "Mus musculus [21]", "result": "Dose-dependent effect"}, {"measurement": "Activity", "setting": "Salmonella typhimurium", "result": "Non-toxic"}, {"measurement": "Activity", "setting": "Mus musculus [22]", "result": "Dose-dependent effect"}, {"measurement": "IC50", "setting": "[23]", "result": 4, "unit": "µM"}, {"measurement": "Activity", "setting": "Mus musculus [24]", "result": 129.1, "unit": "mg/g"}, {"measurement": "concentration at 22 h", "setting": "[25]", "result": 2.6, "unit": "nM"}, {"measurement": "inhibition in vivo at 30 mg/kg", "setting": "Mus musculus [26]", "result": 60, "unit": "%"}, {"measurement": "Activity", "setting": "[27]", "result": "Not Active"}, {"measurement": "Activity", "setting": "Mus musculus [28]", "result": 38.4, "unit": "mg/mL"}, {"measurement": "Activity", "setting": "Mus musculus [29]", "result": 251, "unit": "mg/dL"}]}]}
